Results from paper PMC2745083 (Neuropharmacology, 2009).

Experiments:
[1] = Brain homogenate analysis for parent compound after i.p. injection; format: in vivo, Sprague Dawley rats; conditions: rat, ~65 min post injection
Outline: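 Male Sprague Dawley rats (7–8 weeks) under isoflurane/oxygen got the [11C]-labeled test compound i.p. via a butterfly catheter with a saline rinse (3.0 ± 0.4 mCi), followed by 60 min dynamic PET. Animals were decapitated and brains homogenized in water. The homogenate was precipitated with cold acetonitrile, vortexed and centrifuged (2000 rcf, 2 min). The supernatant was spiked with standard, γ-counted and run on HPLC; the co-eluting fraction was counted as a decay-corrected ratio to initial homogenate radioactivity.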

[2] = Plasma protein binding assay; format: in vitro ADME; conditions: baboon
Outline: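 Formulated [11C]-labeled test compound was incubated 10 min at room temperature in baboon plasma pooled from at least 4 animals. Total activity was sampled, then plasma was ultrafiltered through a Centrifree device (10 min centrifugation) and the filtrate counted. %unbound = Aunbound × 100 / total activity.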

LogD determination = format: physicochemical; conditions: octanol/phosphate buffer, pH 7.4
Outline: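 Formulated [11C]-labeled test compound was partitioned between octanol and phosphate buffer (pH 7.4), vortexed 2 min and centrifuged 2 min. Both layers were sampled. The octanol layer was serially transferred to fresh octanol/buffer and the procedure repeated, giving six sample sets. Radioactivity was measured in a well counter. logD = log(decay-corrected octanol activity × 10 / decay-corrected buffer activity).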

[3] = [acetyl-11C]-SA from published data; ref Hooker et al., 2008; cited from earlier work
[4] = in vivo, 10 mg/kg; cited from earlier work
[5] = [acetyl-11C]-SA from published data; ref Hooker et al., 2008; cited from earlier work; remark: listed apart in the source
[6] = baboon, i.v., acetyl-labeled SA, previous study; ref Hooker, 2008; cited from earlier work
[7] = tested on: permeability glycoprotein (P-gp); conditions: ref Teksin et al., 2009; cited from earlier work
[8] = not given; remark: listed apart in the source
[9] = female, baboon (Papio anubis), in vivo, iv

## CCOCO[C@H]1C[C@@H](C(=O)OC)[C@]2(C)CC[C@H]3C(=O)O[C@H](c4ccoc4)C[C@]3(C)[C@H]2C1=O [EOM-SB]
[1]
  proportion of parent compound remaining in brain homogenate: 14%
  proportion of parent remaining in brain homogenate, fold higher than [11C]-SA: ~3 fold
[2]
  fraction unbound at 10 min: 0.234
[9]
  plasma radioactivity that was parent compound: ~50%
LogD determination
  logD: 2.46 ± 0.01

## COC(=O)[C@@H]1C[C@H](OC(C)=O)C(=O)[C@H]2[C@@]1(C)CC[C@H]1C(=O)O[C@H](c3ccoc3)C[C@]21C [SA, Salvinorin A]
[3]
  Plasma Protein Binding (% unbound): 16.1 % (n = 2)
[4]
  antinociception after 30 minutes: no detectable antinociception
[5]
  LogD (pH 7.4): 2.34 ± 0.09 (n = 4)
[6]
  residual radioactivity in brain at 60 min after injection: 0.004 % ID/cm^3
[7]
  efflux by permeability glycoprotein (P-gp): efflux
[8]; baboon, bolus intravenous administration, whole brain ROI
  maximum average concentration in the brain: 0.015 % ID/cm^3
[8]; baboon, i.v., labeled at the methyl ester
  brain radioactivity at 60 min after injection (cleared to): 0.001%
Baboon plasma after i.v. injection
  time to be metabolized to ~50% in plasma: under 5 min

## COC(=O)[C@@H]1C[C@H](O)C(=O)[C@H]2[C@@]1(C)CC[C@H]1C(=O)O[C@H](c3ccoc3)C[C@]21C [SB, Salvinorin B]
[2]
  fraction unbound at 10 min: 0.473
[8]; [9]
  lower average maximum brain concentration relative to [11C]-SA: approximately 20%
  time of peak brain concentration: 70 s
  time to clear to half of maximum brain concentration: 6.0 min
LogD determination
  logD: 1.5
